Assay outcomes deposited in PubChem by several laboratories.
L929 necroptosis – blocks zVAD induced death of L929 cells; L929 zVAD necroptosis rescue, ATP luminescence, 24 h; with zVAD 60 µM; viability rescue, % at 10 µM; 220,000 compounds, 0.38% hits; AID 1377;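 active means activation, scaled between plate controls, above about 75%, limit read from the data; inactive means activation under that limit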;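 further: 0% = zVAD with DMSO and 100% = DMSO alone without zVAD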
TNF necrop inh – blocks TNF-alpha induced death of Jurkat FADD-/- cells | Jurkat FADD-/- TNF necroptosis rescue, ATP luminescence, 24 h; 0 = TNF only, 100 = no-TNF cells | activation (protection from cell death), % at 10 µM | 220,000 compounds, 0.068% hits;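 active means activation, meaning protection from cell death, of at least 50% relative to plate controls; inactive means activation below 50%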;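 further: necroptosis triggered by 40 ng/mL TNF-alpha added together with compound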
sdo1 growth – restores growth of sdo1-depleted yeast | S. cerevisiae sdo1-depleted JHY4D growth rescue, OD600 30 h; stronger effect = higher value; pdr5 snq2 efflux-pump mutant strain | z-score at 10 µM | 140,000 compounds, 0.21% hits;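 active means z-score above 3 at both the 24 hr and the 30 hr optical density reads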;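 further: z-score against mean and SD of all compound wells on the same plate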
TNAP act hiacc – increases human TNAP activity under high phosphate acceptor concentration | activation factor at 20 µM | purified TNAP, CDP-star luminescence, 1 M DEA, 30 min; stronger effect = higher value; 0 = EDTA background, 1 = DMSO-only activity | 200,000 tested, under 10 active | AID 1136 | P05186;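 active means activation factor at least 2 at 20 µM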
Target sequence (P05186 whole entry, looked up): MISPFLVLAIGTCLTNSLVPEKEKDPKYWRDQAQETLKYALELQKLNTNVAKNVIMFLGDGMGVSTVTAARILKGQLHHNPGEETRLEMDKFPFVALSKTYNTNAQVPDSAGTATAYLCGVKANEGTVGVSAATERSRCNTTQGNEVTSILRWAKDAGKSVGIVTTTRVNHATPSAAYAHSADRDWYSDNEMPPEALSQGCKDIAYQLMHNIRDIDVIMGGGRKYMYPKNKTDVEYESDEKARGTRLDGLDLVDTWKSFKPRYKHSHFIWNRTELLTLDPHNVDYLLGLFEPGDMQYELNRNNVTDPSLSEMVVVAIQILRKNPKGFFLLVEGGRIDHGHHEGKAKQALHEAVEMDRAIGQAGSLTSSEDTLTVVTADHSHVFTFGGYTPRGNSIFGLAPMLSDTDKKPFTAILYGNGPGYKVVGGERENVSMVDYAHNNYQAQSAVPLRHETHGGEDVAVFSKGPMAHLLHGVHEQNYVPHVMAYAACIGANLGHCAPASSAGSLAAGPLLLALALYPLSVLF
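system = human TNAP | amount = enzyme diluted 1/800 final | reagent = 100 µM CDP-star substrate | signal = luminescent substrate turnover signal | dosing = one dose, 20 µM | benchmarks = EDTA negative control, DMSO positive control | measure = activation factor | timing = 30 min reaction, room temperature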
TNAP inh noacc – blocks human TNAP activity with no phosphate acceptor present; purified TNAP, CDP-star luminescence, 30 min; inhibition, % at 20 µM; 200,000 compounds, 0.26% hits; AID 1012;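 active means tissue-nonspecific alkaline phosphatase inhibition above about 50% at 20 µM in the single-dose screen, limit read from the data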;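 further: 0% = DMSO negative control and 100% = EDTA positive control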
TNAP inh hiacc – TNAP (human) inhibition, high acceptor; inhibition, % at 20 µM; P05186; 200,000 compounds, 0.03% hits; AID 1135; purified TNAP, CDP-star luminescence, 1 M DEA;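 active means over 50% inhibition of tissue-nonspecific alkaline phosphatase at 20 µM in the single-dose screen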;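 further: plate controls were DMSO wells for no effect and EDTA-quenched wells as full inhibition for full effect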
Active calls of the source: *; . = not tested or not shown. Most compounds without a hit are left out; they make up all but 0.81% or so of the library.

SMILES	L929 necroptosis	TNF necrop inh	sdo1 growth	TNAP act hiacc	TNAP inh noacc	TNAP inh hiacc
O=C1/C(=C/c2ccc(O)c(O)c2)SC(=S)N1Nc1ccccc1	1.2	-5.5	.	0.1	93.7*	88.4*
O=[N+]([O-])c1ccc(O)c(/C=N/NC2=NS(=O)(=O)c3ccccc32)c1	0.2	-0.3	.	0.9	73.4*	10.0
O=C(CN1CCN(S(=O)(=O)c2ccc(F)cc2)CC1)c1ccc(O)c(O)c1	1.7	0.9	.	1	56.3*	1.8
COc1ccc(NC(=O)C2CCN(C(=O)c3ccccc3)CC2)cc1OC	0.5	-3.2	2.22	1	-10.6	-3.7
CCOC(=O)/C(C#N)=C\c1cc(OC)c(OC)cc1[N+](=O)[O-]	4.2	0.5	.	1	-5.2	-3.5
COc1cc(/C=C2\SC(=S)N(Nc3ccccc3)C2=O)ccc1O	0.0	2.8	-1.75	0.4	44.5	55.0*
COc1ccc(-c2[nH]ncc2CNC(C)c2cn(C)nc2C)c(F)c1 (stereo unspecified)	0.2	-0.2	.	1.1	74.0*	-7.0
Cc1ccc(Cc2cnc(NC(=O)c3cccs3)s2)cc1	0.5	1.1	-1.74	1.1	-6.4	-6.0
Cc1ccc(CSCC(=O)NCc2ccc(F)cc2)cc1	1.1	5.6	.	1	-4.9	-1.4
c1ccc(-c2n[nH]c(-c3ccccn3)n2)cc1	-0.3	-14.0	0.68	1	66.6*	-3.9
Cc1ccc(NC(=O)CSCc2ccc(F)cc2)cc1	0.5	53.3*	-0.94	1	-4.4	-4.1
CC(C)Nc1nc(NC(C)C)nc(SCCOC(=O)Nc2ccc(Cl)cc2Cl)n1	.	-0.9	-0.49	1	0.8	1.9
COc1ccc(C(=O)N2CCCC(C(=O)N3CCN(c4ccccc4)CC3)C2)cc1 (stereo unspecified)	-0.2	-1.8	.	.	.	.
Cc1sc(NC(=O)c2cccs2)nc1-c1ccccc1	3.2	7.7	-2.03	1	-9.7	-0.6
COc1cc(-c2cc(=O)c3c(O)c(OC)c(OC)c(O)c3o2)ccc1O	32.7	-6.8	.	0.9	64.3*	5.4
NC(=S)N=Nc1c(O)[nH]c2ccccc12	.	-0.3	1.04	1	65.2*	3.8
O=C(Nc1ncc(Cc2ccccc2)s1)c1cccs1	83.2*	-3.1	-1.01	1.1	-13.3	-10.4
CC(C)(C)n1nc2c(c1NC(=O)c1cc3ccccc3o1)CS(=O)(=O)C2	1.7	0.2	.	1.1	50.7*	-5.2
CCN1CCN(Cc2ccc(NC(=O)c3cc(NC(=O)c4ccc5n[nH]nc5c4)cc(OC)c3)cc2C(F)(F)F)CC1	0.3	2.5	.	.	.	.
O=C1c2ccccc2C(=O)N1c1n[nH]c(CCc2ccccc2)n1	-0.1	-2.9	-0.41	1	57.2*	-0.2
COc1ccc(C2=NN(c3ccccc3)C(=O)/C2=C\c2ccc(O)c(OC)c2)cc1	0.9	0.1	.	0.6	50.1*	40.8
Cc1ccc2[nH]c(O)c(N=NC(N)=S)c2c1	1.9	-4.4	.	.	.	.
CC(C)Sc1nc2[nH]ncc2c(=O)[nH]1	24.9	0.2	.	1	-29.1	-2.0
COC(=O)Cc1ccc(O)c(N)c1	0.2	4.4	.	1	-3.3	-3.7
COc1ccccc1N1CCN(Cc2c[nH]c3ccccc23)CC1	2.0	0.7	.	.	.	.
SMILES	L929 necroptosis	TNF necrop inh	sdo1 growth	TNAP act hiacc	TNAP inh noacc	TNAP inh hiacc
Cc1nn(-c2ccccc2)c(C)c1/C=N/NC(=O)c1cc(-c2ccccc2)n[nH]1	3.7	-20.1	0.23	0.8	97.7*	21.5
O=C(COc1ccccc1[N+](=O)[O-])N/N=C/c1ccc(O)c([N+](=O)[O-])c1	0.7	-0.3	.	0.9	2.3	9.0
COc1ccc(-c2[nH]ncc2CNC(C)CCn2cccn2)c(F)c1 (stereo unspecified)	-0.6	0.7	.	1	72.5*	-4.1
O=C(Nc1ncc(Cc2ccccc2)s1)C1COc2ccccc2O1 (stereo unspecified)	0.4	55.1*	-0.52	1	-9.6	-3.6
COc1cc(/C=C2/SC(=S)N(CC3CCCO3)C2=O)ccc1O (stereo unspecified)	-1.4	-1.6	-1.19	0.4	36.2	55.8*
O=C(CNC(=O)C1COc2ccccc2O1)N/N=C/c1ccc(O)cc1O (stereo unspecified)	1.4	-7.1	2.19	1	-148.3	-1.9
